Results: ChEMBL document CHEMBL1124064, “Synthesis and anticandidal properties of polyoxin L analogues containing alpha-amino fatty acids” (1988)
In brackets after ≈: the same amount, converted by molar mass.

Columns and labels:
[1] = target: Chitin synthase 1 (Candida albicans) (UniProt P23316); experiment: (§1) Concentration at which chitin synthetase is inhibited by 50%; assay type: functional
Summary of the method: (§2)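 Mixed membrane (particulate) fraction from C. albicans H-317 was the enzyme source. Chitin synthetase activity was measured with and without polyoxin compounds as incorporation of N-acetylglucosamine into chitin. ID50 is the concentration giving 50% inhibition.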

Candida albicans [2] = experiment: Percent inhibition of transport of (Met)3 into Candida albicans H-317; assay type: functional; parameters: concentration or dose not given beside the values
Summary of the method: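 H-317 cells grown in yeast nitrogen base with isoleucine (0.5%) as nitrogen source, washed, and prewarmed 10 min at 37 °C in 2% glucose. Cells were mixed with pH 3.5 citrate (10 mM)-KH2PO4 (10 mM) buffer containing labeled trimethionine (2.9×10^-5 M, 1 μCi/μmol). Analogue was added at 10-fold molar excess. Filtered samples were taken at 0, 1, 2, 3 and 4 min and counted by scintillation; rate was expressed as nmol/mg dry cells/min.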

Candida albicans [3] = experiment: Minimum inhibitory concentration against the growth of Candida albicans 124 NIK strain; assay type: functional
Summary of the method: (§3)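 Cells grown in yeast nitrogen base with ammonium sulfate (0.5%) as nitrogen source, 24-48 h at 37 °C. MIC is the lowest drug concentration producing 5% morphologically aberrant cells, scored by microscopy.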

Candida albicans [4] = experiment: Minimum inhibitory concentration against the growth of Candida albicans H-317 strain; assay type: functional; summary of the method: as §3
Candida albicans [5] = experiment: Minimum inhibitory concentration against the growth of Candida albicans 124 strain; assay type: functional; summary of the method: as §3
Candida albicans [6] = experiment: Percent inhibition of transport of (Leu)2 into Candida albicans H-317; assay type: functional; parameters: concentration or dose not given beside the values
Summary of the method: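 H-317 cells grown in yeast nitrogen base with isoleucine (0.5%) as nitrogen source, harvested at 8×10^6 cells/mL, and washed. Cells in 2% glucose were warmed 10 min at 37 °C, then mixed with pH 5.5 citrate (10 mM)-KH2PO4 (10 mM) buffer containing labeled dileucine (5.6×10^-5 M, 44 μCi/μmol). Analogue was present at 10-fold molar excess. Samples were filtered at 0-4 min and counted; uptake rate was expressed as nmol/mg dry weight/min.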

[7] = target: Chitin synthase 1 (Candida albicans) (UniProt P23316); experiment: as §1; summary of the method: as §2
Candida albicans [8] = experiment: Compound was tested for hydrolysis by Candida albicans H-317 extract; (+) Indicates compound was hydrolyzed by C. albicans H-317 extract; assay type: functional
Summary of the method: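 Cell extract of C. albicans H-317 (100 μL at 200 μg protein/mL) incubated at 37 °C with polyoxin compound (100 μL of 1 μg/mL) plus 300 μL water. Hydrolysis monitored by reversed-phase HPLC, absorbance at 254 nm.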

[9] = Candida albicans, read-out: MIC

Chitin synthase 1 (Candida albicans), sequence (P23316 whole entry, looked up): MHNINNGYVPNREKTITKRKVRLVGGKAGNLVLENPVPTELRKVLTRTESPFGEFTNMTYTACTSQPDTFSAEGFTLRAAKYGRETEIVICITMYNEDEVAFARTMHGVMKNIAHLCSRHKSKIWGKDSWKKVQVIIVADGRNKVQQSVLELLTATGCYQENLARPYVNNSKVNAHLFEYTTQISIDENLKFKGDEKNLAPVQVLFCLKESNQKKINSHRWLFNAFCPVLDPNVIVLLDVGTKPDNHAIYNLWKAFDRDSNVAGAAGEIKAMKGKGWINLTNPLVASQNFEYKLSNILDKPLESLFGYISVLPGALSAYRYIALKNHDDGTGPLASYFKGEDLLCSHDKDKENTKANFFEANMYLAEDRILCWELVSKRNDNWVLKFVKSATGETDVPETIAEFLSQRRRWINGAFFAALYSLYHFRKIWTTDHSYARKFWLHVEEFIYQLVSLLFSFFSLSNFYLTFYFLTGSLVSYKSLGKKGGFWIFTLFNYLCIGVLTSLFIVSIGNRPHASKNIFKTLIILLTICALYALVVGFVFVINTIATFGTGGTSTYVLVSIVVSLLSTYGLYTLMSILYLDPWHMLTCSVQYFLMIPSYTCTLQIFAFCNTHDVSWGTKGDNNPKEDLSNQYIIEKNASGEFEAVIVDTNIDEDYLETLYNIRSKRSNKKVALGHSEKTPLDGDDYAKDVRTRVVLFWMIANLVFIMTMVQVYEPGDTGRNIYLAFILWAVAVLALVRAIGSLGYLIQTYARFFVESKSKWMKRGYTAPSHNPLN

SMILES | MIC (Candida albicans [3]; [9]) | MIC (Candida albicans [4]; [9]) | MIC (Candida albicans [5]; [9]) | ID50 [7] | Inhibition (Candida albicans [2]) | Inhibition (Candida albicans [6]) | other results
CCCCCCCCCCC(N)C(=O)NC(C(=O)O)[C@H]1O[C@@H](n2ccc(=O)[nH]c2=O)[C@H](O)[C@@H]1O (stereo partly drawn) | 80 µg/mL (≈ 165 µM) | 80 µg/mL (≈ 165 µM) | 40 µg/mL (≈ 82.6 µM) | 0.3 µg/mL (≈ 0.619 µM) | 0% | 87% | –
NC(=O)OCC(O)C(O)C(N)C(=O)NC(C(=O)O)[C@H]1O[C@@H](n2cc(C(=O)O)c(=O)[nH]c2=O)[C@H](O)[C@@H]1O (stereo partly drawn) | 320 µg/mL (≈ 614 µM) | 640 µg/mL (≈ 1230 µM) | 320 µg/mL (≈ 614 µM) | 2 µg/mL (≈ 3.84 µM) | 10% | 5% | –
CCCCCCC(N)C(=O)NC(C(=O)O)[C@H]1O[C@@H](n2ccc(=O)[nH]c2=O)[C@H](O)[C@@H]1O (stereo in doubt; 3a) [listing 1 of 2 here] | 640 µg/mL (≈ 1490 µM) | 160 µg/mL (≈ 373 µM) | – | – | 6% | 71% | MIC (Candida albicans [5]): 80 µg/mL (≈ 187 µM)
CCCCCCC(N)C(=O)NC(C(=O)O)[C@H]1O[C@@H](n2ccc(=O)[nH]c2=O)[C@H](O)[C@@H]1O (stereo in doubt; 3a) [listing 2 of 2 here] | – | – | – | 2 µg/mL (≈ 4.67 µM) | – | – | Hydrolysis (Candida albicans [8]): (+)
CCCCCCC(N)C(=O)NC(C(=O)O)[C@H]1O[C@@H](n2ccc(=O)[nH]c2=O)[C@H](O)[C@@H]1O (stereo in doubt; 3b) [listing 1 of 2 here] | – | – | – | – | 10% | 14% | MIC (Candida albicans [3]): >320 µg/mL; MIC (Candida albicans [4]): >320 µg/mL; MIC (Candida albicans [5]): >320 µg/mL
CCCCCCC(N)C(=O)NC(C(=O)O)[C@H]1O[C@@H](n2ccc(=O)[nH]c2=O)[C@H](O)[C@@H]1O (stereo in doubt; 3b) [listing 2 of 2 here] | – | – | – | > 50 µg/mL | – | – | –
CCCCCCCCCCCCCCC(N)C(=O)NC(C(=O)O)[C@H]1O[C@@H](n2ccc(=O)[nH]c2=O)[C@H](O)[C@@H]1O (stereo in doubt; 5a) [listing 1 of 2 here] | – | – | – | – | – | 56% | –

Second part, led by results:

MIC (Candida albicans [3]; [9]) | MIC (Candida albicans [4]; [9]) | MIC (Candida albicans [5]; [9]) | ID50 [7] | SMILES | Inhibition (Candida albicans [2]) | Inhibition (Candida albicans [6]) | other results
> 640 µg/mL | > 640 µg/mL | > 640 µg/mL | – | NC(C(=O)O)[C@H]1O[C@@H](n2ccc(=O)[nH]c2=O)[C@H](O)[C@@H]1O (stereo partly drawn) | 3% | – | ID50 [1]: > 100 µg/mL
– | – | – | > 100 µg/mL | CCCCCCCCCCCCCCC(N)C(=O)NC(C(=O)O)[C@H]1O[C@@H](n2ccc(=O)[nH]c2=O)[C@H](O)[C@@H]1O (stereo in doubt; 5a) [listing 2 of 2 here] | – | – | –
> 320 µg/mL | > 320 µg/mL | > 320 µg/mL | – | CCCCCCCCCCCCCCC(N)C(=O)NC(C(=O)O)[C@H]1O[C@@H](n2ccc(=O)[nH]c2=O)[C@H](O)[C@@H]1O (stereo in doubt; 5b) [listing 1 of 2 here] | 10% | 83% | –
– | – | – | 10 µg/mL (≈ 18.5 µM) | CCCCCCCCCCCCCCC(N)C(=O)NC(C(=O)O)[C@H]1O[C@@H](n2ccc(=O)[nH]c2=O)[C@H](O)[C@@H]1O (stereo in doubt; 5b) [listing 2 of 2 here] | – | – | –
